Results as given in ChEMBL document CHEMBL3826879, “Synthesis and biological evaluation of analogues of the potent ADAM8 inhibitor cyclo(RLsKDK) for the treatment of inflammatory diseases and cancer metastasis” (Bioorg Med Chem, 2016).
Where a SMILES comes first, the peptide text is derived from it. Bridges are numbered along the chain shown (N, C = ends). [ ]: non-standard residue; d: D form. Arg(NO2) = N=C(NCCC[C@H](N)C(=O)O)N[N+](=O)[O-]; Lys(Me3) = C[N+](C)(C)CCCC[C@H](N)C(=O)O; hArg = N=C(N)NCCCC[C@H](N)C(=O)O; tBuAla = CC(C)(C)C[C@H](N)C(=O)O; Cit = NC(=O)NCCC[C@H](N)C(=O)O; hLeu = CC(C)CC[C@H](N)C(=O)O; β3hS = N[C@@H](CO)CC(=O)O; Nle = CCCC[C@H](N)C(=O)O; Orn = NCCC[C@H](N)C(=O)O; Dab = NCC[C@H](N)C(=O)O; Nva = CCC[C@H](N)C(=O)O; Dap = NC[C@H](N)C(=O)O; βAla = NCCC(=O)O

Molecular target: T1, Disintegrin and metalloproteinase domain-containing protein 8 (Homo sapiens, UniProt P78325)
T1 sequence (P78325 whole entry): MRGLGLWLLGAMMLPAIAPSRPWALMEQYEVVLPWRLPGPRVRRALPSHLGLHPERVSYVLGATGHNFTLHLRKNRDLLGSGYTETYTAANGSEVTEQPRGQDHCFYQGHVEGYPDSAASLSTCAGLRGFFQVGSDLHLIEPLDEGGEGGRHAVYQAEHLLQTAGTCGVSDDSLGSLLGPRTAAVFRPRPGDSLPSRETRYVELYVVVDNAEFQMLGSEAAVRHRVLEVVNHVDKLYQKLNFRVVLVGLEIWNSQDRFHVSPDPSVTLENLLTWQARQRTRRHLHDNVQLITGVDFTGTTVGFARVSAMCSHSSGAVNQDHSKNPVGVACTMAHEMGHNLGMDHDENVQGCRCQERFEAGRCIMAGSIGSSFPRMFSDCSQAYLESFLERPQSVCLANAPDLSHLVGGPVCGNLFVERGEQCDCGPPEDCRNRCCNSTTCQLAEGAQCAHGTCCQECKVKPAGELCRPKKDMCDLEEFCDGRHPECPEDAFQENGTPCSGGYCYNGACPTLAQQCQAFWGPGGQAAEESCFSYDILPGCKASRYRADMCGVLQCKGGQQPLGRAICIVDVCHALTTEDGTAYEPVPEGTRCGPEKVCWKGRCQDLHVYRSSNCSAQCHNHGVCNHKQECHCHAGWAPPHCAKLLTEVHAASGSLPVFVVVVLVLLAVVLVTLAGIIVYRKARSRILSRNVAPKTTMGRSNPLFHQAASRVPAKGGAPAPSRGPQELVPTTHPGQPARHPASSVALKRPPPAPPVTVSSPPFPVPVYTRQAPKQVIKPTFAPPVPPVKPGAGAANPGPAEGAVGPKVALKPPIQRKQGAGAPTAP
Test: Inhibition of ADAM8 (unknown origin) expressed in African green monkey COS7 cells co-expressing CD23 assessed as inhibition of CD23 shedding after 6 hrs by ELISA
Format: cell-based, COS-7
Method in brief: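 COS7 cells co-transfected with CD23 and ADAM8 cDNA, seeded at 2 × 10^5 cells/well and exposed to peptide at 10 nM–10 μM for 6 h. Supernatant CD23 measured by sandwich ELISA: biotinylated anti-CD23 monoclonal antibody, 2 h at room temperature, streptavidin–HRP 1 h, TMB substrate, absorbance at 405 nm. Samples in duplicate against 400–12.5 units/mL standards. IC50 derived.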

Going from `CC(C)C[C@@H]1NC(=O)[C@H](CCCNC(=N)N)NC(=O)[C@H](CCCCN)NC(=O)[C@H](CC(=O)O)NC(=O)[C@H](CCCCN)NC(=O)CCNC1=O` (cyclo(DKRL[βAla]K)) to `CC(C)C[C@@H]1NC(=O)[C@H](CCCNC(=N)N)NC(=O)[C@H](CCCN)NC(=O)[C@H](CC(=O)O)NC(=O)[C@H](CCCCN)NC(=O)CCNC1=O` (cyclo(D[Orn]RL[βAla]K)), the IC50 rises from 1650 nM to greater than 5000 nM. The first is the more potent here.

`CC(C)CC[C@@H]1NC(=O)[C@H](CCCNC(=N)N)NC(=O)[C@H](CCCCN)NC(=O)[C@H](CC(=O)O)NC(=O)[C@H](CCCCN)NC(=O)C[C@H](CO)NC1=O` (cyclo(DKR[hLeu][β3hS]K)) and `CC(C)C[C@@H]1NC(=O)[C@H](CCCNC(=N)N)NC(=O)[C@H](CCCCN)NC(=O)[C@H](CC(=O)O)NC(=O)[C@H](CCCCN)NC(=O)C[C@H](CO)NC1=O` (cyclo(DKRL[β3hS]K)) are within 1.5-fold of each other in IC50: 142 nM for the first, 157 nM for the second.

`CCC[C@@H]1NC(=O)[C@H](CCCNC(=N)N)NC(=O)[C@H](CCCCN)NC(=O)[C@H](CC(=O)O)NC(=O)[C@H](CCCCN)NC(=O)CCNC1=O` (cyclo(DKR[Nva][βAla]K)) and `CCCC[C@@H]1NC(=O)[C@H](CCCNC(=N)N)NC(=O)[C@H](CCCCN)NC(=O)[C@H](CC(=O)O)NC(=O)[C@H](CCCCN)NC(=O)CCNC1=O` (cyclo(DKR[Nle][βAla]K)) are within 1.5-fold of each other in IC50: 452 nM for the first, 378 nM for the second.

`CC(C)C[C@@H]1NC(=O)[C@H](CCCNC(=N)N)NC(=O)[C@H](CN)NC(=O)[C@H](CC(=O)O)NC(=O)[C@H](CCCCN)NC(=O)CCNC1=O` (cyclo(D[Dap]RL[βAla]K)) and `CC(C)C[C@@H]1NC(=O)[C@H](CCCNC(=N)N)NC(=O)[C@H](CCN)NC(=O)[C@H](CC(=O)O)NC(=O)[C@H](CCCCN)NC(=O)CCNC1=O` (cyclo(D[Dab]RL[βAla]K)) cannot be ordered by IC50: greater than 5000 nM for the first, greater than 5000 nM for the second.

First: CC(C)C[C@@H]1NC(=O)[C@H](CCCNC(=N)N)NC(=O)[C@H](CCCC[N+](C)(C)C)NC(=O)[C@H](CC(=O)O)NC(=O)[C@H](CCCCN)NC(=O)CCNC1=O (cyclo(D[Lys(Me3)]RL[βAla]K))
Second: CC(C)C[C@@H]1NC(=O)[C@H](CCCNC(N)=O)NC(=O)[C@H](CCCCN)NC(=O)[C@H](CC(=O)O)NC(=O)[C@H](CCCCN)NC(=O)CCNC1=O (cyclo([Cit]L[βAla]KDK))
The IC50 of the first is higher: greater than 10000 nM for the first, 890 nM for the second.

Compared with `CC(C)C[C@@H]1NC(=O)[C@H](CCCNC(=N)N)NC(=O)[C@H](CCCCN)NC(=O)[C@H](CC(=O)O)NC(=O)[C@H](CCCCN)NC(=O)C[C@@H](C(=O)O)NC1=O` (KDKRLD-OH; lactam N-6), `CC(C)C[C@@H]1NC(=O)[C@H](CCCNC(N)=O)NC(=O)[C@H](CCCCN)NC(=O)[C@H](CC(=O)O)NC(=O)[C@H](CCCCN)NC(=O)C[C@H](CO)NC1=O` (cyclo([Cit]L[β3hS]KDK)) is 2.2-fold lower in IC50: 420 nM for the first, 192 nM for the second.

Compared with `CC(C)C[C@@H]1NC(=O)[C@H](CCCNC(=N)N)NC(=O)[C@H](CCCCN)NC(=O)[C@H](CC(=O)O)NC(=O)[C@H](CCCCN)NC(=O)[C@H](CO)NC1=O` (cyclo(DKRLSK)), `CC(C)C[C@@H]1NC(=O)[C@H](CCCCNC(=N)N)NC(=O)[C@H](CCCCN)NC(=O)[C@H](CC(=O)O)NC(=O)[C@H](CCCCN)NC(=O)C[C@H](CO)NC1=O` (cyclo(DK[hArg]L[β3hS]K)) is 1.5-fold higher in IC50: 240 nM for the first, 368 nM for the second.

Compared with `CC(C)C[C@@H]1NC(=O)[C@H](CCCNC(=N)N[N+](=O)[O-])NC(=O)[C@H](CCCCN)NC(=O)[C@H](CC(=O)O)NC(=O)[C@H](CCCCN)NC(=O)CCNC1=O` (cyclo([Arg(NO2)]L[βAla]KDK)), `CC(C)C[C@@H]1NC(=O)[C@H](CCCNC(=N)N[N+](=O)[O-])NC(=O)[C@H](CCCCN)NC(=O)[C@H](CC(=O)O)NC(=O)[C@H](CCCCN)NC(=O)C[C@H](CO)NC1=O` (cyclo([Arg(NO2)]L[β3hS]KDK)) is 1.9-fold lower in IC50: 2350 nM for the first, 1240 nM for the second. The second is the more potent here.

`CC(C)(C)C[C@@H]1NC(=O)[C@H](CCCNC(=N)N)NC(=O)[C@H](CCCCN)NC(=O)[C@H](CC(=O)O)NC(=O)[C@H](CCCCN)NC(=O)CCNC1=O` (cyclo(DKR[tBuAla][βAla]K)) and `CC(C)CC[C@@H]1NC(=O)[C@H](CCCNC(=N)N)NC(=O)[C@H](CCCCN)NC(=O)[C@H](CC(=O)O)NC(=O)[C@H](CCCCN)NC(=O)CCNC1=O` (cyclo(DKR[hLeu][βAla]K)) are within 1.5-fold of each other in IC50: 256 nM for the first, 220 nM for the second.
